From paper PMC6045484 (ACS Omega, 2018)
Values after ≈ are worked out from the molar mass of the structure shown. “Also recorded” adds a separate entry of the source.

Experiments:
P. falciparum (D6) = test: in vitro antimalarial activity, plasmodial LDH; format: cell-based, Plasmodium falciparum; details: Plasmodium falciparum, D6, 72 h, read-out: P. falciparum (D6) IC50
P. falciparum (W2) = test: in vitro antimalarial activity, plasmodial LDH; format: cell-based, Plasmodium falciparum
Summary of the method: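 P. falciparum-infected erythrocytes (2% parasitemia, 2% hematocrit) in RPMI 1640 with 10% human serum and 60 μg/mL amikacin. Exposed to test compound dilutions for 72 h at 37 °C under 90% N2/5% O2/5% CO2. LDH measured with Malstat reagent (30 min, room temperature), then NBT/PES for 1 h in the dark, stopped with 5% acetic acid, read at 650 nm. IC50 from dose-response curves.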

[1] = system: SK-MEL, KB, BT-549, SK-OV-3, VERO and LLC-PK1 cells; test: cytotoxicity, neutral red uptake assay; format: cell-based, mammalian; details: highest test concentration 4760 ng/mL
Summary of the method: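 Cells seeded at 25 000/well and allowed 24 h to reach confluence. Test compound was then added and incubated 48 h. Viable cells were counted by a modified neutral red uptake method. The panel was four human cancer lines and two noncancerous mammalian kidney lines. Doxorubicin served as positive control and DMSO as negative control.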

[2] = system: P. berghei (sensitive strain); test: blood-schizontocidal activity against P. berghei infection in mice; format: in vivo, Plasmodium berghei; details: Swiss mice
Summary of the method: (§1)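 Swiss mice of either sex (about 15–20 g, same age), six per group, inoculated intraperitoneally on day 0 with 1 × 10^7 infected erythrocytes from a donor mouse. Oral test compound at 100, 50, 25 or 10 mg/kg, CQ diphosphate (10 mg/kg/day × 4) or vehicle started 4 h later, on D0 to D+3. Giemsa tail-blood smears on D+4 and D+7. Curative: parasites eliminated, no relapse, all mice surviving to D+60.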

[3] = system: multidrug-resistant P. yoelii nigeriensis; test: blood-schizontocidal activity against P. yoelii nigeriensis infection in mice; format: in vivo, Plasmodium yoelii nigeriensis; details: Swiss mice
Summary of the method: as §1

[4] = system: L. donovani promastigotes; test: in vitro antileishmanial activity, alamarBlue assay; format: cell-based, Leishmania donovani; details: Leishmania donovani, 48 h
C. albicans ATCC90028 = test: in vitro antifungal activity; format: cell-based, Candida albicans; details: Candida albicans
Summary of the method: (§2)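 Modified NCCLS broth method in Sabouraud dextrose. Inoculum set by OD630 to 1.5 × 10^3 CFU/mL. Test compound serially diluted in 20% DMSO/saline, duplicate wells, up to 20 μg/mL. Incubated 70–74 h at 35 °C; 530 nm read before and after. IC50 is 50% growth inhibition; MIC is no detectable growth. MFC from clear wells subcultured on agar. Amphotericin B control.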

C. neoformans ATCC90113 = test: in vitro antifungal activity; format: cell-based, Cryptococcus neoformans; details: Cryptococcus neoformans
Summary of the method: as §2

A. fumigatus ATCC 90906 = test: in vitro antifungal activity; format: cell-based, Aspergillus fumigatus; details: Aspergillus fumigatus
Summary of the method: as §2

SA (ATCC29213) = test: in vitro antibacterial activity; format: cell-based; details: Staphylococcus aureus
Summary of the method: (§3)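 Test compound serially diluted in 20% DMSO/saline and plated in duplicate, up to 20 μg/mL. Inoculum in cation-adjusted Mueller–Hinton broth, pH 7.3, set by OD630 to 5 × 10^5 CFU/mL. Incubated 16–20 h at 35 °C; 530 nm read before and after. IC50 is 50% growth inhibition; MIC is no detectable growth. MBC from clear wells subcultured on agar. Ciprofloxacin control.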

MRSA (ATCC33591) = test: in vitro antibacterial activity; format: cell-based, methicillin-resistant Staphylococcus aureus; details: Staphylococcus aureus, ATCC33591|MRSA, read-out: MIC, MRSA
Summary of the method: as §3

[5] = system: M. intracellulare (ATCC23068); test: in vitro antibacterial activity, modified alamarBlue procedure; format: cell-based, Mycobacterium intracellulare; details: Mycobacterium intracellulare
Summary of the method: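 Modified alamarBlue microplate method. Test compound serially diluted in 20% DMSO/saline, duplicate wells, up to 20 μg/mL. Inoculum 2.0 × 10^6 CFU/mL in Middlebrook 7H9 with OADC, pH 7.3, containing 5% alamarBlue. Incubated 70–74 h at 37 °C, 10% CO2; fluorescence 544ex/590em read before and after. MIC: no blue-to-pink change. MBC by subculturing blue wells on agar. Ciprofloxacin control.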

CCCCCCOc1c(OC)cc(NC(C)CCCN)c2nc(C(C)(C)C)ccc12 (centres unmarked) [compound 47, N^4-(2-tert-Butyl-5-(hexyloxy)-6-methoxyquinolin-8-yl)pentane-1,4-diamine]
IC50 (P. falciparum (D6)): 0.042 µg/mL (≈ 0.101 µM)
P. falciparum (W2) IC50 (P. falciparum (W2); CQ-resistant W2 strain, 72 h): 0.04 µg/mL
IC50 (P. falciparum (W2); Plasmodium falciparum, W2, 72 h, read-out: P. falciparum (W2) IC50, CQ-resistant W2 strain, 72 h): 0.042 µg/mL (≈ 0.101 µM)
cytotoxicity CTX [1]: NC (NC, not cytotoxic up to 4760 ng/mL (4.76 μg/mL))
P. berghei blood-schizontocidal activity (mice cured/treated) ([2]; 10 mg/kg/day × 4, oral): active (5/6)
P. berghei blood-schizontocidal activity (mice cured/treated) ([2]; 25 mg/kg/day × 4, oral): curative (6/6)
P. berghei blood-schizontocidal activity (mice cured/treated) ([2]; 50 mg/kg/day × 4, oral): curative (6/6)
P. berghei blood-schizontocidal activity (mice cured/treated) ([2]; 100 mg/kg/day × 4, oral): curative (6/6)
P. yoelii nigeriensis blood-schizontocidal activity (mice cured/treated) ([3]; 25 mg/kg/day × 4, oral): inactive (0/6)
P. yoelii nigeriensis blood-schizontocidal activity (mice cured/treated) ([3]; 50 mg/kg/day × 4, oral): cured 100% mice; also recorded: curative (6/6)
P. yoelii nigeriensis blood-schizontocidal activity (mice cured/treated) ([3]; 100 mg/kg/day × 4, oral): curative (6/6)
IC50 ([4]; read-out: L. donovani IC50, promastigotes, 48 h): 4.6 µg/mL (≈ 11.1 µM)
IC90 ([4]; read-out: L. donovani IC90, promastigotes, 48 h): > 40 µg/mL
IC50 (C. albicans ATCC90028; ATCC90028, read-out: C. albicans IC50): 15.4 µg/mL (≈ 37.2 µM)
MFC (C. albicans ATCC90028; ATCC90028, read-out: C. albicans MFC): 20 µg/mL (≈ 48.1 µM)
MIC (C. albicans ATCC90028; ATCC90028, read-out: C. albicans MIC): 20 µg/mL (≈ 48.1 µM)
IC50 (C. neoformans ATCC90113; ATCC90113, read-out: C. neoformans IC50): 2.97 µg/mL (≈ 7.15 µM)
MFC (C. neoformans ATCC90113; ATCC90113, read-out: C. neoformans MFC): 5 µg/mL (≈ 12 µM)
MIC (C. neoformans ATCC90113; ATCC90113, read-out: C. neoformans MIC): 5 µg/mL (≈ 12 µM)
IC50 (A. fumigatus ATCC 90906; ATCC90906, read-out: A. fumigatus IC50): > 20 µg/mL
MFC (A. fumigatus ATCC 90906; ATCC90906, read-out: A. fumigatus MFC): > 20 µg/mL
MIC (A. fumigatus ATCC 90906; ATCC90906, read-out: A. fumigatus MIC): > 20 µg/mL
IC50 (SA (ATCC29213); ATCC29213, read-out: IC50 (concentration that affords 50% growth inhibition), SA): 2.77 µg/mL (≈ 6.66 µM)
MBC (SA (ATCC29213); ATCC29213, read-out: MBC (minimum bactericidal concentration), SA): 5 µg/mL (≈ 12 µM)
MIC (SA (ATCC29213); ATCC29213, read-out: MIC, SA): 5 µg/mL (≈ 12 µM)
MIC (MRSA (ATCC33591)): 5 µg/mL (≈ 12 µM)
IC50 ([5]; ATCC23068, read-out: IC50 (concentration that affords 50% growth inhibition), M. intracellulare): 6.3 µg/mL (≈ 15.2 µM)
MBC ([5]; ATCC23068, read-out: MBC (minimum bactericidal concentration), M. intracellulare): 10 µg/mL (≈ 24.1 µM)
MIC ([5]; ATCC23068, read-out: MIC, M. intracellulare): 10 µg/mL (≈ 24.1 µM)
